High-throughput results: PubChem BioAssay, several laboratories
ERa SRC1 pot – ER-alpha (human) coactivator binding potentiation. P03372. TR-FRET ERalpha-LBD/SRC-Cy5 coactivator binding, 2 h; 100 = basal binding, no effect. coactivator binding (% of control), % at 25.6 µM. hit rate 1.3% among 86,000. AID 639; in the data active = activity above about 200%;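 note: binding measured in presence of low estradiol as agonist stimulus; 0% = peptide alone without receptor and 100% = receptor with peptide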
Target sequence (P03372 whole entry, looked up, the tested form may be a part): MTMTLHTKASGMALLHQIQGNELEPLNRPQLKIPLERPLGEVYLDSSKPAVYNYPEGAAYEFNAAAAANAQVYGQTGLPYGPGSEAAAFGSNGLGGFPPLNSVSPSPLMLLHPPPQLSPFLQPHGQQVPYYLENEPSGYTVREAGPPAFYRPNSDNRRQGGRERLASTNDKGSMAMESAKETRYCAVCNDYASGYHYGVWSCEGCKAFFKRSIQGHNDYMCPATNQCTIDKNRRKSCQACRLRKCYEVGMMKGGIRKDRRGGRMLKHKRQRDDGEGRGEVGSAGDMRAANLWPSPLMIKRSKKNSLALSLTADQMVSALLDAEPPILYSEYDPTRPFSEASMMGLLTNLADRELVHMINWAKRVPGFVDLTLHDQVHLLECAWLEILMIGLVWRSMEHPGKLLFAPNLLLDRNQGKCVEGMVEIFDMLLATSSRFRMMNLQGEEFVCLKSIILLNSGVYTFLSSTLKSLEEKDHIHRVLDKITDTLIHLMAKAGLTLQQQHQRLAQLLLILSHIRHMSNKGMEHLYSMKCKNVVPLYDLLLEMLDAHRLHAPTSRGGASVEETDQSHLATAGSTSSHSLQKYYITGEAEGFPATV
FAK inh – FAK (human) kinase inhibition | Q05397 | inhibition, %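 (tested at 7 µM)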 | biochemical FAK kinase activity assay | hit rate 0.84% among 97,000 | AID 727; in the data active = inhibition above about 19%;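 note: 0% = DMSO and 100% = reference compound high control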
Smad3 inh – blocks human Smad3 binding to FoxH1 peptide. TR-FRET Smad3/Dy647-FoxH1 peptide binding, europium anti-His. hit rate 0.29% among 88,000. P84022. inhibition, % at 25 µM;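 active = compounds that reduce the energy-transfer binding signal between the protein and its labelled peptide by more than half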;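 note: 0% = Smad3 plus labelled peptide maximal FRET and 100% = peptide-only background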
Rev-RRE block – disrupts HIV-1 Rev binding to RRE RNA; P05866; Rev peptide-RRE RNA binding, FRET; inhibition, % at 8 µM; hit rate 0.79% among 97,000;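 active = inhibition above the screen-wide mean plus 3 SD, cut at about 35% in these data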;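 note: 0% = median DMSO wells and 100% = median Neomycin B control wells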
Target sequence (P05866 whole entry, looked up): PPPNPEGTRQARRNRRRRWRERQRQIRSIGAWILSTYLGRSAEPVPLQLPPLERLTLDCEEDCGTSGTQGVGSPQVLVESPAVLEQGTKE
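assay system = Cy5-tagged RRE RNA duplex with fluorescein-tagged Rev peptide | incubation = 5 + 15 min at 25 °C | also added = labelled Rev peptide | measure = % inhibition of FRET ratio versus controls | benchmarks = DMSO wells as 0% and neomycin B wells as 100% inhibition | measured by = FRET fluorescence readout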
ERa SRC1 inh – ER-alpha (human) coactivator binding inhibition. P03372. TR-FRET ER-alpha LBD / SRC-1 peptide, estradiol-bound. inhibition, % at 25.6 µM. hit rate 1.7% among 86,000; in the data active = inhibition above about 50%;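 note: 0% = receptor plus peptide control and 100% = peptide only without receptor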
ERb coact inh – ER-beta (human) coactivator binding inhibition; Q92731; TR-FRET ER-beta LBD / SRC1-Cy5 peptide binding; receptor agonist-loaded with 1 µM estradiol; inhibition, % at 25.6 µM; hit rate 1.3% among 86,000; AID 633;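 active = compounds whose percent inhibition of the receptor-coactivator binding signal exceeds about 50% in the single-dose screen, limit read from the data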;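 note: 0% = receptor plus peptide wells without compound and 100% = peptide-only wells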
* hit, by the source's call; . = no result shown; [ ] = another dose, or the depositor's remark. Compounds with a hit are over-represented: about 4% of the library has one in this group of screens.

SMILES	ERa SRC1 pot	FAK inh	Smad3 inh	Rev-RRE block	ERa SRC1 inh	ERb coact inh
O=C(O)CCCSc1ccccc1	.	.	-3.8	.	.	.
O=c1cc(-c2ccccc2Cl)c2c([nH]1)CCC2	62.5	.	0.9	.	47.5	56.7*[fluorescence artefact?]
CCCSc1nc2c(cnn2-c2ccc(C)c(C)c2)c(=O)[nH]1	244.1*[fluorescence artefact?]	-1.2	4.4	7.0	50.1*[fluorescence artefact?]	53.9*[fluorescence artefact?]
COc1nc(-c2ccc(Cl)cc2)ccc1-c1noc(-c2ccncc2)n1	369.4*[fluorescence artefact?]	0.6	-13.3	11.0	64.7*[fluorescence artefact?]	41.1
CC1=C(C#N)C(c2ccoc2)C(C(=O)OCc2ccccc2)=C(N)S1 (stereo not given)	108.4	-0.6	-2.1	18.0	1.2	-7.5
O=C(O)c1ccc(OCc2ccccc2)c(Cl)c1	.	.	3.3	.	.	.
O=c1[nH]c(=O)n(Cc2ccco2)c2c1C(C(F)(F)F)(C(F)(F)F)N=C(CCC1CCCCC1)N2	105.2	-2.4	5.9	5.0	2.4	3.9
COC(=O)[C@@H]1O[C@H](SCCN)[C@@H](O)[C@H](O)[C@H]1O	.	.	39.0	.	.	.
CCC1=NN=C(c2ccc(F)cc2)C(c2c[nH]c3ccccc23)N1O (stereo not given)	685.7*[fluorescence artefact?]	-3.5	1.0	3.0	2.0	-8.7
O=C(CSc1ccc2nnc(-c3ccccc3)n2n1)N1CCN(c2ccccc2)CC1	83.1	-0.4	-0.7	-0.6	9.2	2.1
COc1cccc(/C=N/n2c(SC)nnc2-c2ccccc2)c1O	89.5	-9.6	1.3	5.0	16.0	68.0*[fluorescence artefact?]
COc1ccccc1N1CCN(c2nnc(-c3ccc(F)cc3)c3ccccc23)CC1	102.3	0.0	-24.2	-1.9	14.4	12.9
CC(C(=O)OCC(=O)Nc1ccc(S(=O)(=O)N2CCCCC2)cc1)N1C(=O)c2ccccc2C1=O (stereo not given)	.	0.1	.	13.4	.	.
C/C(=N\OC(=O)c1ccccc1F)c1nccs1	.	-7.3	.	2.8	.	.
COc1ccc(C2C(C(=O)c3cccs3)=C(O)C(=O)N2c2nnc(C)s2)cc1OC (stereo not given)	107.8	-3.0	6.8	106.7*[fluorescence artefact?]	4.0	0.3
O=C(Cc1cnn(-c2ccccc2)c1)c1ccc(O)c(O)c1O	55.9	-1.3	-7.2	-4.8	78.0*[fluorescence artefact?]	84.8*[fluorescence artefact?]
NCCOC[C@H](N)C(=O)O	.	.	3.3	.	.	.
COc1ccc(N2C(=O)CCC2=O)cc1	44.8	-12.3	-7.1	2.3	52.3*[fluorescence artefact?]	42.8
Cc1ccccc1-c1cc2c(nn1)-c1ccccc1C2=O	80.5	15.6	14.2	2.3	-3.1	0.1
Cn1c(SCC(=O)Nc2nc3ccccc3s2)nnc1-c1ccccc1	177.5	3.9	4.6	4.4	23.1	22.0
CCOC(=O)c1ccc(N=C2S/C(=C\c3cc(C)n(-c4cccnc4)c3C)C(=O)N2C)cc1	.	-1.9	.	-9.7	.	.
Cc1oc(-c2cc(Cl)ccc2Cl)cc1-c1nn2c(C)nnc2s1	90.0	.	-2.8	.	32.2	10.2
NS(=O)(=O)c1ccc(N=Nc2nc3[nH]cnc(=S)c3[nH]2)cc1	.	.	-6.5	.	.	.
Nc1cccc2cc(S(=O)(=O)Nc3ccc(C(=O)O)cc3)ccc12	.	.	10.3	.	.	.
CCCC(=O)Nc1c(C)nn(C(=O)CCC)c1C	277.8*[fluorescence artefact?]	4.9	-5.6	8.4	5.2	3.0
SMILES	ERa SRC1 pot	FAK inh	Smad3 inh	Rev-RRE block	ERa SRC1 inh	ERb coact inh
CC(C)N(C(=O)CSc1nc2ccccc2n1Cc1ccc(F)cc1)C(C)C	88.7	-1.2	10.2	9.9	-1.1	-20.8
Cc1occc1-c1nnc(SCc2cc(=O)n3cc(Br)ccc3n2)n1C	120.5	-2.4	7.7	1.8	61.1*	52.8*
COCCNC(=O)c1c(N)n(CCC2=CCCCC2)c2nc3ccccc3nc12	.	3.3	.	55.8*	.	.
O=C(CSc1nnc(-c2ccco2)c(-c2ccco2)n1)Nc1ccccc1	21.7	16.4	-8.5	4.8	84.2*[fluorescence artefact?]	86.2*[fluorescence artefact?]
O=C(Nc1ccc2oc(-c3cccc(F)c3)nc2c1)c1ccccc1F	222.9*[fluorescence artefact?]	-4.9	-28.3	11.0	11.1	6.7
COc1ccc(CN2CCc3ccccc3C2)c(OC)c1OC	179.9	-1.8	-15.1	5.5	5.2	-6.9
Cn1c(C[C@@H](O)c2nc3ccccc3n2C)nc2ccccc21	.	.	35.5	.	.	.
C=CCn1c(COc2cccc(C)c2)nnc1SCC(=O)NC(=O)NCc1ccco1	76.9	13.0	-5.8	4.2	61.3*	41.3
COc1ccc(CNC(=O)c2cc3c(=O)n4ccccc4nc3n(Cc3cccnc3)c2=N)cc1	52.6	5.0	2.4	21.8	78.2*[fluorescence artefact?]	41.8
COC(=O)c1cc2c(=O)n3cccc(C)c3nc2n(Cc2cccnc2)c1=N	107.0	.	2.5	.	2.7	3.7
Cc1ccc(-c2cc3c(nn2)-c2ccccc2C3=O)cc1	60.5	.	26.4	.	63.2*[fluorescence artefact?]	37.0
COc1ccccc1N1CSC2=C(C#N)C(c3ccc(SC)cc3)CC(=O)N2C1 (stereo not given)	44.9	-0.9	7.2	14.6	63.7*[fluorescence artefact?]	61.1*[fluorescence artefact?]
COCCn1c(N)c(C(=O)OCc2ccccc2)c2nc3ccccc3nc21	114.9	-0.3	6.8	16.8	4.3	11.3
CCCCSc1nc2c(cnn2-c2ccc(Cl)cc2)c(=O)[nH]1	146.5	-2.1	18.0	8.7	-0.1	-5.3
Cc1sc2ncnc(NCc3ccco3)c2c1C	61.4	5.6	2.1	7.6	58.1*	53.6*
Cn1c(N)nc2c(nc(OCc3ccccc3)n2[C@H]2O[C@H](CO)[C@@H](O)[C@@H]2O)c1=O	.	.	73.8*	.	.	.
CCn1c(=O)c2cc(C(=O)NCc3cccs3)sc2c2ccccc21	190.5	.	-1.8	.	18.2	10.7
C/C(=N\NC(=O)c1ccncc1)c1ccccc1Cl	.	.	-6.9	.	.	.
COc1ccc2c(C)nc(Nc3nc(C)c(C)c(=O)[nH]3)nc2c1	99.0	5.4	-3.0	8.1	6.5	13.2
CCOc1ncccc1C(=O)OCC(=O)Nc1cc(C)ccc1C	118.3	-0.5	-4.2	7.2	1.6	6.7
CN(C)NC(=S)Nc1ccc2nc(-c3ccccn3)c(-c3ccccn3)nc2c1	.	3.5	.	18.6	.	.
C[N+](C)([O-])CCC=C1c2ccccc2CCc2ccccc21	.	.	10.6	.	.	.
O=C1c2ccccc2-c2onc3c(Oc4ccccc4)cc(O)c1c23	16.4	5.2	3.9	3.7	73.8*[fluorescence artefact?]	70.7*[fluorescence artefact?]
NS(=O)(=O)c1cc2c(cc1Cl)NC=NS2(=O)=O	96.3	.	-3.0	.	6.8	94.4*[fluorescence artefact?]
c1ccc(-c2nc(N3CCCCCC3)nc(-n3ccnc3)n2)cc1	72.6	2.2	-4.8	15.0	-1.3	-1.2
CCCC(=O)Nc1c(C)n[nH]c1C	.	1.2	.	3.6	.	.
CCCc1cc2c(=O)c(-c3ccc4c(c3)OCCO4)coc2cc1OC(=O)c1ccco1	122.0	-0.3	9.2	7.7	50.8*	20.8
C/C(N)=C(/C#N)C(=O)CSc1nnc(Nc2cccc(C)c2)s1	16.8	13.7	1.2	4.0	90.9*[fluorescence artefact?]	96.0*[fluorescence artefact?]
Cc1occc1C(=O)NCc1ccc2c(c1)OCO2	95.8	-0.4	5.8	1.8	17.4	18.3
C(=Nc1ccc2c(c1)Cc1ccccc1-2)c1ccccn1	.	.	2.5	.	.	.
